Results taken from ChEMBL document CHEMBL1137559, “Rational design of 5'-thiourea-substituted alpha-thymidine analogues as thymidine monophosphate kinase inhibitors capable of inhibiting mycobacterial growth” (J Med Chem, 2007).

Legend:
Thymidylate kinase = molecular target: T1, Thymidylate kinase (Mycobacterium tuberculosis, UniProt P9WKE1); experiment: Inhibition of Mycobacterium tuberculosis TMPK expressed in Escherichia coli by spectrophotometric assay
T1 sequence (P9WKE1 whole entry): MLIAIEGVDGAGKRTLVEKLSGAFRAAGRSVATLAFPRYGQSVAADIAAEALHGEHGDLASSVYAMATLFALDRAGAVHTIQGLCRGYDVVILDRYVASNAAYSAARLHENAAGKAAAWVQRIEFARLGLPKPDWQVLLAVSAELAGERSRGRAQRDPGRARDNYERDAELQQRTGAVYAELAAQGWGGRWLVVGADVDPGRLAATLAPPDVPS
Summary of the method: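 Recombinant mycobacterial and human TMPK, both expressed in E. coli, run in an NADH-coupled assay (pyruvate kinase, lactate dehydrogenase, nucleoside diphosphate kinase, 2 units each) read at 334 nm. ATP 0.5 mM and dTMP 0.05 mM held constant; analogues 0.01–2 mM; Ki determined for each enzyme.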

[1] = Inhibition of human TMPK expressed in Escherichia coli by spectrophotometric assay
[2] = Cytotoxicity against Vero cells at 100 uM after 3 days; type: cell-based; details: chlorocebus sabaeus
Summary of the method: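 Confluent Vero monolayers given serial compound dilutions; incubated 3 days at 37°C, humidified CO2 atmosphere; cultures inspected microscopically for altered morphology. MCC = concentration causing microscopic alteration of mock-infected cultures at day 3.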

[3] = test system: Mycobacterium tuberculosis; experiment: Growth inhibition of Mycobacterium tuberculosis H37Rv at 6.25 ug/mL by MABA assay; type: functional
Summary of the method: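 Single-concentration screen in BACTEC 12B medium using the Microplate Alamar Blue Assay; percent inhibition recorded.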

| SMILES | Ki (Thymidylate kinase) | Ki [1] | MCC at 72 h, up to 100 µM [2] | inhibition at 6.25 µg/mL [3] |
| --- | --- | --- | --- | --- |
| Cc1cn([C@@H]2C[C@H](O)[C@@H](CNC(=S)NCCc3ccccc3)O2)c(=O)[nH]c1=O | 3.8 µM | > 800 µM | > 100 µM |  |
| Cc1cn([C@@H]2C[C@H](O)[C@@H](CNC(=S)Nc3ccc(Cl)c(Cl)c3)O2)c(=O)[nH]c1=O | 1 µM | 274 µM | > 100 µM | 38% |
| Cc1cn([C@@H]2C[C@H](O)[C@@H](CNC(=S)Nc3ccc(N4CCOCC4)cc3)O2)c(=O)[nH]c1=O | 19.2 µM |  |  |  |
| Cc1cn([C@@H]2C[C@H](O)[C@@H](CNC(=S)NC34CC5CC(CC(C5)C3)C4)O2)c(=O)[nH]c1=O | 15 µM |  | > 100 µM |  |
| Cc1cn([C@@H]2C[C@H](O)[C@@H](CNC(=O)c3ccccc3)O2)c(=O)[nH]c1=O | 35 µM |  |  |  |
| Cc1cn(COCCNC(=S)Nc2ccccc2)c(=O)[nH]c1=O | 260 µM |  | > 100 µM |  |
| Cc1cn([C@@H]2C[C@H](O)[C@@H](CN=[N+]=[N-])O2)c(=O)[nH]c1=O | 26.5 µM |  |  |  |
| Cc1cn([C@H]2C[C@H](CNC(=S)Nc3ccc(Cl)cc3)[C@@H](CO)O2)c(=O)[nH]c1=O | 21 µM |  | > 100 µM |  |
| COc1ccc(NC(=S)NC[C@H]2C[C@H](n3cc(C)c(=O)[nH]c3=O)O[C@@H]2CO)cc1 | 46 µM |  | > 100 µM |  |
| Cc1cn([C@H]2C[C@H](CNC(=S)Nc3ccc(Cl)c(Cl)c3)[C@@H](CO)O2)c(=O)[nH]c1=O | 7.2 µM |  | > 100 µM |  |
| Cc1cn([C@H]2C[C@H](CNC(=S)Nc3ccc(OCc4ccccc4)cc3)[C@@H](CO)O2)c(=O)[nH]c1=O | 12 µM |  | > 100 µM |  |
| Cc1cn([C@@H]2C[C@H](O)[C@@H](CNC(=S)NC(=O)c3ccccc3)O2)c(=O)[nH]c1=O | 7.2 µM |  |  |  |
| Cc1cn([C@@H]2C[C@H](O)[C@@H](CNC(=S)NCc3ccccc3)O2)c(=O)[nH]c1=O | 5.4 µM |  |  |  |
| Cc1cn([C@@H]2CC[C@@H](CNC(=S)Nc3ccc(Cl)c(C(F)(F)F)c3)O2)c(=O)[nH]c1=O | 2.3 µM | > 500 µM |  | 34% |
| Cc1cn([C@@H]2C[C@H](O)[C@@H](CNC(=O)Nc3ccc(Cl)c(Cl)c3)O2)c(=O)[nH]c1=O | 1.1 µM | 116 µM |  | 41% |
| Cc1cn([C@@H]2C[C@@H](CNC(=O)NC[C@H]3C[C@H](n4cc(C)c(=O)[nH]c4=O)O[C@@H]3CO)[C@H](CO)O2)c(=O)[nH]c1=O | 37 µM | > 1000 µM |  |  |

| SMILES | Ki (Thymidylate kinase) | Ki [1] | MCC at 72 h, up to 100 µM [2] | inhibition at 6.25 µg/mL [3] |
| --- | --- | --- | --- | --- |
| Cc1cn([C@@H]2C[C@H](O)[C@@H](CNC(=O)Nc3ccc(Cl)c(C(F)(F)F)c3)O2)c(=O)[nH]c1=O | 1.9 µM | 166 µM |  | 49% |
| Cc1cn([C@H]2C[C@H](CNC(=S)Nc3ccccc3)[C@@H](CO)O2)c(=O)[nH]c1=O | 69 µM |  |  |  |
| Cc1cn([C@@H]2C[C@H](O)[C@@H](CNC(=S)Nc3ccc(Cl)c(C(F)(F)F)c3)O2)c(=O)[nH]c1=O | 0.6 µM | 362 µM | > 100 µM | 39% |
| COc1ccc(NC(=S)NC[C@H]2O[C@H](n3cc(C)c(=O)[nH]c3=O)C[C@@H]2O)cc1 | 10 µM |  |  |  |
| Cc1cn([C@@H]2C[C@H](O)[C@@H](CNC(=S)NCc3ccc(Cl)c(C(F)(F)F)c3)O2)c(=O)[nH]c1=O | 2.6 µM | 50 µM | > 100 µM |  |
| Cc1cn([C@@H]2C=C[C@@H](CNC(=S)Nc3ccc(Cl)c(C(F)(F)F)c3)O2)c(=O)[nH]c1=O | 3.8 µM | 190 µM |  | 55% |
| Cc1cn([C@@H]2C[C@H](O)[C@@H](CNC(=S)Nc3ccccc3)O2)c(=O)[nH]c1=O | 16 µM |  | > 100 µM |  |
| Cc1ccc(NC(=S)NC[C@H]2O[C@H](n3cc(C)c(=O)[nH]c3=O)C[C@@H]2O)cc1 | 7.8 µM |  |  |  |
| Cc1ccc(NC(=S)NC[C@H]2C[C@H](n3cc(C)c(=O)[nH]c3=O)O[C@@H]2CO)cc1 | 36 µM |  | > 100 µM |  |
| Cc1cn([C@@H]2C[C@H](O)[C@@H](CNC(=S)NCCc3ccc(Cl)c(Cl)c3)O2)c(=O)[nH]c1=O | 2.2 µM | 79 µM | > 100 µM |  |
| Cc1cn([C@@H]2C[C@H](O)[C@@H](CNC(=S)Nc3ccc4c(c3)C(=O)OC43c4ccc(O)cc4Oc4cc(O)ccc43)O2)c(=O)[nH]c1=O | 5.4 µM |  |  |  |
| Cc1cn(COCCNC(=S)Nc2ccc(Cl)c(C(F)(F)F)c2)c(=O)[nH]c1=O | 37 µM |  | 100 µM | 34% |
| Cc1cn([C@@H]2C[C@H](O)[C@@H](CNC(=S)NC(c3ccccc3)c3ccccc3)O2)c(=O)[nH]c1=O | 4.9 µM | > 500 µM | > 100 µM |  |
| Cc1cn([C@@H]2C[C@H](O)[C@@H](CN)O2)c(=O)[nH]c1=O | 16 µM |  |  |  |
| Cc1cn([C@H]2C[C@H](CNC(=S)Nc3ccc(Cl)c(C(F)(F)F)c3)[C@@H](CO)O2)c(=O)[nH]c1=O | 5 µM | > 1000 µM | > 100 µM |  |
| Cc1cn([C@@H]2C[C@H](O)[C@@H](CNC(=S)Nc3ccc(Cl)cc3)O2)c(=O)[nH]c1=O | 3.2 µM | > 1000 µM |  |  |
